Reference: ChEMBL document CHEMBL1134394, “Synthesis and biological activity of aminoguanidine and diaminoguanidine analogues of the antidiabetic/antiobesity agent 3-guanidinopropionic acid” (2001)
Values belong to the molecule of their own block, whether it stands above or below them.

Legend:
[1] = In vivo blood glucose was determined in obese, hyperglycemic, hyperinsulinemic, insulin-resistant KKAy mice after a dose of 500 mg/kg for 4 days; assay type: functional, Mus musculus
[2] = target: Creatine kinase M-type (Homo sapiens) (UniProt P06732); assay: Reaction rate of creatine kinase was determined (relative to creatine)
Mus musculus [3] = assay: In vivo blood glucose was determined in obese,hyperglycemic,hyperinsulinemic,insulin-resistant KKAy mice after a dose of 500 mg/kg for 4 days; assay type: functional
Procedure, shortened: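 KKAy mice (obese, hyperinsulinemic) grouped into treated and control (n = 6) after pretest glucose on an Alpkem autoanalyzer. Compound given in food at 500 mg/kg for 4 days, then nonfasting blood glucose measured. Result expressed as treated/control (T/C). Wilcoxon rank-sum test applied when T/C < 0.80.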

[4] = Inhibition of creatine transport was assessed from Percent inhibition of [C14] creatine uptake; assay type: functional; parameters: concentration or dose not given beside the values; settings: dose or concentration not given here
[5] = target: Creatine kinase M-type (Homo sapiens) (UniProt P06732); assay: Reaction rate of creatine kinase activity is determined at 1 mM concentration
Mus musculus [6] = assay: Terminal lean body weight was determined in ob/ob mice after oral administration for two weeks (control = 25+/-1); assay type: functional
Mus musculus [7] = assay: Terminal blood glucose level was determined in ob/ob mice after oral administration for two weeks (control = 226+/-29); assay type: functional
Procedure, shortened: (§1)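 ob/ob mice on Purina 5015 chow, given drug as admixture in milled chow for 14 days. Intake measured from food-bowl weight change. Blood from retro-orbital sinus, heparinized, kept on ice and analyzed promptly. Blood glucose measured before and after treatment. Group sizes 8–15, housed at 21 °C on 12 h light–dark cycle; two-way ANOVA, Student–Newman–Keuls post hoc.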

Mus musculus [8] = assay: Average daily food consumption was determined in ob/ob mice after oral administration for two weeks (control = 90+/-3); assay type: functional
Mus musculus [9] = species: Mus musculus; assay: Initial blood glucose level was determined in ob/ob mice (control=228+/-19); assay type: functional; procedure, shortened: as §1
Mus musculus [10] = species: Mus musculus; assay: Initial body weight was determined in ob/ob mice (control=55+/-1); assay type: functional
[11] = target: Creatine kinase M-type (Homo sapiens) (UniProt P06732); assay: Reaction rate of creatine kinase activity is determined at 100 mM concentration (relative to creatine)
Mus musculus [12] = assay: Terminal body weight was determined in ob/ob mice after oral administration for two weeks (control = 53+/-1); assay type: functional
Mus musculus [13] = species: Mus musculus; assay: Average daily dose was determined in ob/ob mice(0); assay type: functional
Mus musculus [14] = assay: Terminal fat body weight was determined in ob/ob mice after oral administration for two weeks (control = 28+/-0.9); assay type: functional

Sequence of Creatine kinase M-type (Homo sapiens) (P06732 whole entry): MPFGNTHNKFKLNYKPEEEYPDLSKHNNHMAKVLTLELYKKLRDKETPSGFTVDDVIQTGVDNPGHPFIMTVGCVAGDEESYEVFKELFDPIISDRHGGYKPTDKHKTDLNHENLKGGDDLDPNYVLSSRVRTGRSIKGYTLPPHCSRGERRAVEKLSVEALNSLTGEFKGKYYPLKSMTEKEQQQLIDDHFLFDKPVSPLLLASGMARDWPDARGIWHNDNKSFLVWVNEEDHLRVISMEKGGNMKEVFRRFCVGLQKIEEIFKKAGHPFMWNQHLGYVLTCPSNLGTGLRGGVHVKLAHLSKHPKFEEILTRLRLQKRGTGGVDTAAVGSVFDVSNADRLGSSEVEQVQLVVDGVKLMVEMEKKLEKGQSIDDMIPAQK

SMILES: CCOC(=O)CC/N=C(\N)N=C(N)N.Cl.Cl
MISS T/C [1]: 1.06

SMILES: N/N=C(/NCC(=O)O)NNc1ccccn1
MISS T/C [1]: 0.91

SMILES: N/C(=N\N=C\C(=O)O)N/N=C/C(=O)O
MISS T/C [1]: 0.88

SMILES: Cl.Cl.N=C(N)CNCC(=O)O
MISS T/C [1]: 1.18

SMILES: Cl.Cl.N=C(CN)NCCC(=O)O
MISS T/C [1]: 0.97

Reaction rate [2]: 0.1
SMILES: NNC(=NCC(=O)O)NN
blood glucose treated/control ratio (Mus musculus [3]): 0.23
inhibition [4]: 88%

Reaction rate [5]: 100
SMILES: CN(CC(=O)O)C(=N)N
inhibition [4]: 92%

SMILES: N/N=C(\NN)N[C@H](C(=O)O)c1ccccc1
MISS T/C [1]: 1.06

SMILES: N=C(N)N(N)CC(=O)O
MISS T/C [1]: 1.04

SMILES: CC(C)(C)OC(=O)NCCNC(=NCC(=O)O)NCCNC(=O)OC(C)(C)C
MISS T/C [1]: 0.9

SMILES: N/N=C(/NCC(=O)O)NN1CCOCC1
MISS T/C [1]: 1

SMILES: N=C(N)C(=N)NCC(=O)O
MISS T/C [1]: 1.08

SMILES: CC(C)NNC(=N)NNCC(=O)O
MISS T/C [1]: 0.9

SMILES: COC(=O)NNC(=NCC(=O)O)NNC(=O)OC
MISS T/C [1]: 0.92

SMILES: N=C(NN)NCCCC(=O)O
MISS T/C [1]: 1.14

SMILES: N=C(N)/N=C(\N)NCC(=O)O
MISS T/C [1]: 1.01

SMILES: CN(C)CCNC(=NCC(=O)O)NCCN(C)C
MISS T/C [1]: 0.95

SMILES: CC(C)(C)OC(=O)NNC(=NCC(=O)O)NNC(=O)OC(C)(C)C
MISS T/C [1]: 0.86

SMILES: Cl.NCCNC(=NCC(=O)O)NCCN
MISS T/C [1]: 0.86

SMILES: Cl.Cl.N=C(N)CNCCC(=O)O
MISS T/C [1]: 0.96

SMILES: N=C(NCCN)NCC(=O)O
MISS T/C [1]: 0.99

SMILES: NNC(=NCCCC(=O)O)NN
MISS T/C [1]: 0.93

SMILES: COC(=O)/C=N/N=C(N)N
MISS T/C [1]: 1.16

SMILES: Cl.Cl.N/C(CNCCC(=O)O)=N\O
MISS T/C [1]: 1

SMILES: N=C(N)N/N=C(\Cc1ccccc1)C(=O)O
MISS T/C [1]: 0.68

SMILES: Nc1nccn1NCC(=O)O
MISS T/C [1]: 0.99

SMILES: CC(=O)NNC(=NCC(=O)O)NNC(C)=O
MISS T/C [1]: 0.84

SMILES: C/C(=N\N=C(N)N)C(=O)O.Cl
MISS T/C [1]: 0.9

SMILES: Cl.Cl.N=C(N)C(=N)NCCC(=O)O
MISS T/C [1]: 1.1

SMILES: NC(=O)NNC(=NCC(=O)O)NNC(N)=O
MISS T/C [1]: 0.86

SMILES: Cl.Cl.NCC(CN)CCC(=O)O
MISS T/C [1]: 0.84

SMILES: CC1=NN=C(NCC(=O)O)NN1
MISS T/C [1]: 0.97

SMILES: CC(C)=NNC(=N)NNCC(=O)O
MISS T/C [1]: 0.98

SMILES: O=C(O)CNC1=NNC(=O)NN1
MISS T/C [1]: 1.04

SMILES: C[C@@H](N=C(NN)NN)C(=O)O
MISS T/C [1]: 0.66

SMILES: N=C(N)N/N=C/C(=O)O
MISS T/C [1]: <0.52

SMILES: N=C(N)NCCC(=O)O [OMPENACLID]
Body weight (Mus musculus [6]): 24 g
Blood glucose (Mus musculus [7]): 147 mg/dL
Food intake (Mus musculus [8]): 75 g/kg
Blood glucose (Mus musculus [9]): 229 mg/dL
Body weight (Mus musculus [10]): 54 g
inhibition [4]: 97%
Reaction rate [11]: 2.4
Body weight (Mus musculus [12]): 48 g
Dose (Mus musculus [13]): 377 mg/kg
Body weight (Mus musculus [14]): <24 g

SMILES: Cl.NC1=NC(=O)CNN1
MISS T/C [1]: 1.08

SMILES: N/C(=N/CC(=O)O)NO
MISS T/C [1]: 1.06

SMILES: O=C(O)CN=C(NCCO)NCCO
MISS T/C [1]: 1.07

SMILES: CN(C)/N=C(\NN)NCC(=O)O
MISS T/C [1]: 0.8
